TNAP inh noacc: TNAP (human) inhibition, acceptor-free conditions; purified TNAP, CDP-star luminescence, 30 min; inhibition, % at 20 µM; AID 1012; hit rate 0.26% among 200,000;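 active means tissue-nonspecific alkaline phosphatase inhibition above about 50% at 20 µM in the single-dose screen, limit read from the data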;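 further: 0% = DMSO negative control and 100% = EDTA positive control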
PMI act satM6P: PMI (human) activation, high substrate. hit rate 0.34% among 190,000. P34949. coupled PMI enzyme assay, resazurin fluorescence, 20 min; active compounds read high; 1 = untreated enzyme, 0 = substrate-free blank. AID 1216. activation factor at 20 µM;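 active means activation factor of 2 or more at 20 µM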
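Test system: Human PMI in coupled enzyme assay | Input: 15 ng/mL PMI | Medium: HEPES-buffered pH 7.4 with magnesium and detergent | Compound: One concentration, 20 µM, in 1% DMSO | Incubation: Enzyme reaction with compound 20 min at room temperature | Detection: Diaphorase-driven resazurin-to-resorufin fluorescence, excitation 544, emission 590 nm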
TNAP act hiacc: increases human TNAP activity under high phosphate acceptor concentration. P05186. purified TNAP, CDP-star luminescence, 1 M DEA, 30 min; active compounds read high; 0 = EDTA background, 1 = DMSO-only activity. 200,000 tested, under 10 active. activation factor at 20 µM;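 active means activation factor at least 2 at 20 µM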
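Control set: EDTA negative control, DMSO positive control / Assay system: human TNAP / Quantity: TNAP 1/800 final / Evaluation: TNAP activation factor scaled between EDTA and DMSO control wells / Measured by: luminescent substrate turnover signal / Compound dosing: one dose, 20 µM / Times: 30 min enzyme reaction at room temperature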
PMI activator: increases human mannose-6-phosphate isomerase activity; P34949; purified human PMI, coupled resazurin fluorescence, 20 min; active compounds read high; 1 = vehicle control, 0 substrate-free wells; activation factor at 20 µM; hit rate 0.005% among 190,000; AID 1214;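 active means activation factor of 2 or more at 20 µM, relative to plate controls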
Rad51 HR inh: blocks human Rad51 in homologous recombination; Q06609; hRad51 DNA strand exchange, fluorescence dequenching; inhibition, % at 10 µM; hit rate 0.085% among 200,000; AID 1385;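 active means inhibition above 40% at the single screening dose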;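 further: 0% = DMSO control wells and 100% = blanks with heterologous ssDNA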
Target sequence (Q06609 whole entry, looked up): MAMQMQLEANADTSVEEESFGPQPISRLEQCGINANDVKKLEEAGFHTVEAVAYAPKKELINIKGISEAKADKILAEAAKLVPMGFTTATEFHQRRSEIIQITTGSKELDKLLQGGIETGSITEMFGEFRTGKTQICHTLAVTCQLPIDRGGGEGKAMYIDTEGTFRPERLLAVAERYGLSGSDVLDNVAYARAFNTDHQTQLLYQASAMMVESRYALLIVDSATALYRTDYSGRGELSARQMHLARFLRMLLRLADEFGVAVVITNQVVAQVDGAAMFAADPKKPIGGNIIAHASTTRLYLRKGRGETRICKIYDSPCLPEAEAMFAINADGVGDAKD
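material = hRad51 filaments on single-stranded DNA | reagent = Donor/quencher-labelled 47-bp dsDNA substrate | compound = 10 µM final, single point | schedule = strand-exchange reaction 15 min at room temperature | measured by = fluorescein emission 520 nm, excitation 485 nm | read-out basis = % inhibition versus plate control and blank means | benchmarks = plate controls and plate blanks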
TNAP inh hiacc: inhibitors of human TNAP at high phosphate acceptor concentration; P05186; purified TNAP, CDP-star luminescence, 1 M DEA; inhibition, % at 20 µM; hit rate 0.03% among 200,000;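 active means over 50% inhibition of tissue-nonspecific alkaline phosphatase at 20 µM in the single-dose screen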;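 further: plate controls were DMSO wells for no effect and EDTA-quenched wells as full inhibition for full effect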
An asterisk follows results filed as active; / = no result given. A selection: hits, their analogues and other compounds. The true share with any hit is near 0.6%.

SMILES	TNAP inh noacc	PMI act satM6P	TNAP act hiacc	PMI activator	Rad51 HR inh	TNAP inh hiacc
CCCCCn1c(N)c(C(=O)NCCN2CCOCC2)c2nc3ccccc3nc21	-17	0.5	1.1	0.7	-2	-7
CCOc1ccc2nc(N=Nc3c(O)[nH]c(=S)[nH]c3=O)sc2c1	36	0.9	0.5	1.1	17	53*
Oc1cc2c(cc1O)[C@H]1c3ccccc3CN[C@@H]1CC2	92*	0.8	0.9	0.5	-5	7
CCOC(=O)c1cc(CC)sc1/N=C/c1c(O)[nH]c(=S)[nH]c1=O	-10	1.8	1	1.4	-118	3
O=C1NC(=O)N(CCc2ccc(F)cc2)C(=O)/C1=C/c1ccco1	1	2*	1	1.6	-3	0
CC1CCN(CC(=O)c2ccccc2Cl)CC1	-4	2*	1	1.5	-6	-4
O=C(N/N=C/c1c(O)n(Cc2ccc(F)cc2)c(=O)[nH]c1=O)c1ccccc1O	9	1.2	1	0.8	-8	-2
Cc1cccc(CSc2nc3c(cc2C#N)CN(C)CC3)c1	-7	0.8	1	0.7	11	-3
CN1CC=C(c2c[nH]c3ccccc23)CC1	-8	1	1	0.9	2	3
COc1ccc(N2C(=O)/C(=C/C=C/c3ccccc3[N+](=O)[O-])C(=O)NC2=S)cc1	6	1.1	1	1.2	-8	-1
O=P(OCC(F)(F)C(F)F)(N1CCOCC1)N1CCOCC1	-10	1	1	0.9	89*	0
COc1cccc(OC)c1C1=NCC(=O)Nc2c1oc1ccc(Br)cc21	4	0.8	1	0.8	-1	-1
Cc1ccn2nc(S(=O)(=O)Nc3c(F)cccc3F)nc2n1	-11	1.1	1.1	1.2	2	-9
Cc1ccc(/C=C2/C(=O)NC(=O)N(CCc3ccc(F)cc3)C2=O)o1	4	1.1	1	1	-5	3
Cc1ccc(-n2c(O)c(/C=C/C=Nc3ccccc3)c(=O)[nH]c2=O)cc1	-10	0.9	1	1.1	-306	3
CC(=O)NC(Cc1ccc(N(CCCl)CCCl)cc1)C(=O)NC(CC(C)C)C(=O)O (stereo not given)	-8	2*	1.1	1.7	-4	-6
O=C1NS(=O)c2cc([N+](=O)[O-])cc([N+](=O)[O-])c21 (stereo not given)	-6	2*	1	1.6	3	0
CCOC(=O)c1ccc(N2C(=O)CC(N3CC=C(c4ccc(F)cc4)CC3)C2=O)cc1 (stereo not given)	-8	2*	1	1.6	0	-3
O=C1NC(=O)[C@]2(Cc3ccccc3N3CCN(c4ccccc4)CC32)C(=O)N1Cc1ccccc1 (stereo not given in full)	-4	2.1*	1	1.6	-2	-1
Oc1ccc(/C=N/NP(=S)(c2ccccc2)c2ccccc2)cc1O	77*	0.4	0.8	0.4	/	18
COc1cccc(-n2c(/C=C/c3ccc(O)c(O)c3)nc3ccccc3c2=O)c1	84*	0.9	0.7	0.4	-126	31
C=C(C)c1cccc(C(C)(C)NC(=O)NC2CN3CCC2CC3)c1 (stereo not given)	-18	1.1	1.1	1	1	-9
Cc1ccc(N/N=C/c2c(O)n(-c3ccccc3)c(=O)[nH]c2=O)cc1	-8	2.5*	1	1.6	-2	-2
O=C(O)CCn1cc(C=C2C(=O)NC(=S)NC2=O)c(-c2cc3ccccc3oc2=O)n1	0	2.3*	1	1.3	0	-4
O=C(NCCN1CCOCC1)c1ccc(Cl)nc1	/	/	/	/	40*	/
SMILES	TNAP inh noacc	PMI act satM6P	TNAP act hiacc	PMI activator	Rad51 HR inh	TNAP inh hiacc
CC(C)n1c(=O)c(C=Nc2ccc(Cl)cc2)c(O)n(Cc2ccco2)c1=O	-3	1.1	1	1.1	-25	-4
O=C(O)CCn1cc(C=C2C(=O)NC(=S)NC2=O)c(-c2ccccc2)n1	-2	1.1	1	0.4	/	-2
O=C1NC(=O)[C@]2(Cc3ccccc3N3CCN(c4ccccc4)CC32)C(=O)N1c1ccccc1 (stereo not given in full)	-9	2.1*	1	1.7	-7	-2
CCOc1cccc(OCC)c2c(C)[n+](CC3CCCO3)c(C)c1-2 (stereo not given)	9	2*	1	1.6	-4	2
O=c1c2ccccc2nc(/C=C/c2ccc(O)cc2)n1-c1cccc(O)c1	9	0.8	0.9	0.9	/	13
C=C1N2CCC(CC2)C1(O)c1ccc(C)c(C)c1 (stereo not given)	-10	1	1	1.1	1	-4
CC1CCN(CC(=O)c2ccc3c(c2)OCCO3)CC1	-10	1.1	1	1.2	2	-3
O=c1[nH]c2ccccc2n1CCCN1CCC(n2c(=O)[nH]c3cc(Cl)ccc32)CC1	70*	1.1	0.9	1.1	9	10
O=C1CC(N2CC=C(c3ccc(F)cc3)CC2)C(=O)N1c1ccc(F)cc1 (stereo not given)	-13	1.1	1.1	1.1	-6	-5
C=C1N2CCC(CC2)C1(O)c1ccc(C)cc1 (stereo not given)	-8	2.1*	1	1.6	-4	-2
CCOC(=O)c1cc(CC)sc1/N=C/C1C(=O)NC(=S)NC1=O	-6	2.3*	1	1.8	-82	-1
CSC(=Nc1ccccc1)c1c(O)n(C)c(=O)n(C)c1=O	-17	2.2*	1.1	1.7	-6	-7
CCN(CC)c1ccc(/C=C/[N+](=O)[O-])cc1	40	0.9	0.7	1	-359	33
O=C1NC(=O)C2(Cc3ccccc3N3CCCC32)C(=O)N1c1ccc(Cl)cc1 (stereo not given)	-12	1.6	1.1	1.6	-7	-8
CCC(C)NS(=O)(=O)c1ccc(OCC(=O)N2CCN(CC)CC2)cc1 (stereo not given)	-4	1	1	0.9	-6	0
COc1ccc(N2C(=O)CC(N3CCC(n4c(=O)[nH]c5ccccc54)CC3)C2=O)cc1 (stereo not given)	-4	1	1.1	1	-1	-6
CC1CCCN(CC(=O)c2ccc(Cl)c(Cl)c2)C1 (stereo not given)	0	1.3	1	1.4	-5	-3
COc1ccc(/C=C2/C(=O)NC(=S)N(C3CC3)C2=O)cc1CN1C(=O)c2ccccc2C1=O	8	2*	1	1.6	-3	-3
COc1cc(/C=C/[N+](=O)[O-])ccc1O	53*	0.6	0.6	1	4	38
